Results: ChEMBL document CHEMBL3352487, “Synthesis, antibacterial activity, and biological evaluation of formyl hydroxyamino derivatives as novel potent peptide deformylase inhibitors against drug-resistant bacteria” (Eur J Med Chem, 2014)
In brackets after ≈: the same amount, converted by molar mass.

Columns and labels:
Format in all cases: functional
Escherichia coli [1] = test: Antimicrobial activity against Escherichia coli isolate 3 after 24 hrs by broth microdilution method; conditions: isolate 3, 24 h
Procedure, shortened: (§1)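 Broth microdilution following NCCLS M7-A4; ATCC strains and clinical isolates from a provincial hospital.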

Enterococcus faecalis = test: Antimicrobial activity against Enterococcus faecalis Isolate 1 after 24 hrs by broth microdilution method; conditions: Isolate 1, 24 h; procedure, shortened: as §1
Staphylococcus aureus [2] = test: Antimicrobial activity against Staphylococcus aureus isolate F89 after 24 hrs by broth microdilution method; conditions: isolate F89, 24 h; procedure, shortened: as §1
Staphylococcus aureus [3] = test: Antimicrobial activity against Staphylococcus aureus isolate CL 1033 after 24 hrs by broth microdilution method; conditions: isolate CL 1033, 24 h; procedure, shortened: as §1
Haemophilus influenzae [4] = test: Antimicrobial activity against AcrA-deficient Haemophilus influenzae H128 after 24 hrs by broth microdilution method; conditions: H128, 24 h; procedure, shortened: as §1
Staphylococcus aureus [5] = test: Antimicrobial activity against Staphylococcus aureus WCUH29 after 24 hrs by broth microdilution method; conditions: WCUH29, 24 h; procedure, shortened: as §1
Staphylococcus aureus [6] = test: Antimicrobial activity against Staphylococcus aureus isolate MN 1255 after 24 hrs by broth microdilution method; conditions: isolate MN 1255, 24 h; procedure, shortened: as §1
Staphylococcus aureus [7] = test: Antimicrobial activity against Staphylococcus aureus isolate Smith ATCC 13709 after 24 hrs by broth microdilution method; conditions: isolate Smith ATCC 13709, 24 h
Procedure, shortened: (§2)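 Broth microdilution following NCCLS M7-A4, using ATCC strains and clinical isolates from a provincial hospital.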

Staphylococcus aureus [8] = test: Antimicrobial activity against Staphylococcus aureus isolate 929035 after 24 hrs by broth microdilution method; conditions: isolate 929035, 24 h; procedure, shortened: as §1
Streptococcus pyogenes [9] = test: Antimicrobial activity against Streptococcus pyogenes 1308007P after 24 hrs by broth microdilution method; procedure, shortened: as §1
Staphylococcus aureus [10] = test: Antimicrobial activity against Staphylococcus aureus isolate CL 939 after 24 hrs by broth microdilution method; conditions: isolate CL 939, 24 h; procedure, shortened: as §2
Staphylococcus aureus [11] = test: Antimicrobial activity against Staphylococcus aureus isolate OGA833 after 24 hrs by broth microdilution method; conditions: isolate OGA833, 24 h; procedure, shortened: as §1
Staphylococcus aureus [12] = test: Antimicrobial activity against Staphylococcus aureus isolate 934387 after 24 hrs by broth microdilution method; conditions: isolate 934387, 24 h; procedure, shortened: as §2
Haemophilus influenzae [13] = test: Antimicrobial activity against Haemophilus influenzae Q1 after 24 hrs by broth microdilution method; conditions: Q1, 24 h; procedure, shortened: as §1
Enterococcus faecium = test: Antimicrobial activity against Enterococcus faecium X7501 after 24 hrs by broth microdilution method; conditions: X7501, 24 h; procedure, shortened: as §1
Staphylococcus aureus [14] = test: Antimicrobial activity against Staphylococcus aureus isolate A53 after 24 hrs by broth microdilution method; conditions: isolate A53, 24 h; procedure, shortened: as §2
Staphylococcus aureus [15] = test: Antimicrobial activity against Staphylococcus aureus isolate NEQAS 4158 after 24 hrs by broth microdilution method; conditions: isolate NEQAS 4158, 24 h; procedure, shortened: as §1
Staphylococcus aureus [16] = test: Antimicrobial activity against Staphylococcus aureus isolate 934334 after 24 hrs by broth microdilution method; conditions: isolate 934334, 24 h; procedure, shortened: as §1
Streptococcus pneumoniae [17] = test: Antimicrobial activity against Streptococcus pneumoniae N1387 after 24 hrs by broth microdilution method; conditions: N1387, 24 h; procedure, shortened: as §1
Staphylococcus aureus [18] = test: Antimicrobial activity against Staphylococcus aureus isolate RN4220 pmz1 after 24 hrs by broth microdilution method; conditions: isolate RN4220 pmz1, 24 h; procedure, shortened: as §2
Staphylococcus aureus [19] = test: Antimicrobial activity against Staphylococcus aureus isolate 929003 after 24 hrs by broth microdilution method; conditions: isolate 929003, 24 h; procedure, shortened: as §1
Staphylococcus aureus [20] = test: Antimicrobial activity against Staphylococcus aureus isolate RN1030 after 24 hrs by broth microdilution method; conditions: isolate RN1030, 24 h; procedure, shortened: as §2
Staphylococcus aureus [21] = test: Antimicrobial activity against Staphylococcus aureus isolate NEQAS 4026 after 24 hrs by broth microdilution method; conditions: isolate NEQAS 4026, 24 h; procedure, shortened: as §1
Staphylococcus aureus [22] = test: Antimicrobial activity against Staphylococcus aureus isolate 68/8684 after 24 hrs by broth microdilution method; conditions: isolate 68/8684, 24 h; procedure, shortened: as §1
Staphylococcus aureus [23] = test: Antimicrobial activity against Staphylococcus aureus isolate CARTER 37 after 24 hrs by broth microdilution method; conditions: isolate CARTER 37, 24 h; procedure, shortened: as §2
Streptococcus pneumoniae [24] = test: Antimicrobial activity against Streptococcus pneumoniae 1629 after 24 hrs by broth microdilution method; conditions: Streptococcus pneumoniae, 1629, 24 h; procedure, shortened: as §1
Staphylococcus aureus [25] = test: Antimicrobial activity against Staphylococcus aureus isolate SWEETING after 24 hrs by broth microdilution method; procedure, shortened: as §2
Staphylococcus aureus [26] = test: Antimicrobial activity against Staphylococcus aureus isolate Ealing 23 after 24 hrs by broth microdilution method; conditions: isolate Ealing 23, 24 h; procedure, shortened: as §2
Staphylococcus aureus [27] = test: Antimicrobial activity against Staphylococcus aureus isolate RN1024 after 24 hrs by broth microdilution method; conditions: isolate RN1024, 24 h; procedure, shortened: as §2
Staphylococcus aureus [28] = test: Antimicrobial activity against Staphylococcus aureus isolate MILES HALL after 24 hrs by broth microdilution method; procedure, shortened: as §2
Staphylococcus aureus [29] = test: Antimicrobial activity against Staphylococcus aureus isolate Ealing 32 after 24 hrs by broth microdilution method; conditions: isolate Ealing 32, 24 h; procedure, shortened: as §1
Staphylococcus aureus [30] = test: Antimicrobial activity against Staphylococcus aureus ATCC 29213 after 24 hrs by broth microdilution method; conditions: ATCC 29213, 24 h; procedure, shortened: as §1
Streptococcus pneumoniae [31] = test: Antimicrobial activity against Streptococcus pneumoniae ERY2 after 24 hrs by broth microdilution method; conditions: ERY2, 24 h; procedure, shortened: as §1
Staphylococcus aureus [32] = test: Antimicrobial activity against Staphylococcus aureus isolate CL 938 after 24 hrs by broth microdilution method; conditions: isolate CL 938, 24 h; procedure, shortened: as §1
Staphylococcus aureus [33] = test: Antimicrobial activity against Staphylococcus aureus isolate RUSSELL after 24 hrs by broth microdilution method; procedure, shortened: as §2
Staphylococcus aureus [34] = test: Antimicrobial activity against Staphylococcus aureus OXFORD after 24 hrs by broth microdilution method; procedure, shortened: as §2
Haemophilus influenzae [35] = test: Antimicrobial activity against Haemophilus influenzae H128 after 24 hrs by broth microdilution method; conditions: H128, 24 h; procedure, shortened: as §1
Staphylococcus aureus [36] = test: Antimicrobial activity against Staphylococcus aureus isolate 934324 after 24 hrs by broth microdilution method; conditions: isolate 934324, 24 h; procedure, shortened: as §1
Streptococcus pyogenes [37] = test: Antimicrobial activity against Streptococcus pyogenes 1307006P after 24 hrs by broth microdilution method; procedure, shortened: as §1
Staphylococcus aureus [38] = test: Antimicrobial activity against Staphylococcus aureus isolate PAV 5 after 24 hrs by broth microdilution method; conditions: isolate PAV 5, 24 h; procedure, shortened: as §1
Moraxella catarrhalis = test: Antimicrobial activity against Moraxella catarrhalis 1502 after 24 hrs by broth microdilution method; conditions: Moraxella catarrhalis, 1502, 24 h; procedure, shortened: as §1
Staphylococcus aureus [39] = test: Antimicrobial activity against Staphylococcus aureus isolate 306 after 24 hrs by broth microdilution method; conditions: isolate 306, 24 h; procedure, shortened: as §1
Staphylococcus aureus [40] = test: Antimicrobial activity against Staphylococcus aureus isolate 934335 after 24 hrs by broth microdilution method; conditions: isolate 934335, 24 h; procedure, shortened: as §1
Staphylococcus aureus [41] = test: Antimicrobial activity against Staphylococcus aureus ATCC 33591 in septicemia mouse model assessed as mortality of host at 10 mg/kg administered intragastrically measured after 14 days relative to control; conditions: ATCC 33591, po, 336 h, route intragastric
Procedure, shortened: (§3)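 Septicemia model: outbred mice inoculated i.p. with a 90–100% lethal dose (5 × 10^6 CFU/mL) in 0.5 mL brain heart infusion broth with 5% mucin. Drug in 20% DMSO given intragastrically after infection at 5, 10 or 20 mg/kg, 0.1 mL. Six mice per dose; cumulative mortality over 14 days; ED50 derived.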

Staphylococcus aureus [42] = test: Antimicrobial activity against Staphylococcus aureus ATCC 33591 in septicemia mouse model assessed as mortality of host at 20 mg/kg administered intragastrically measured after 14 days relative to control; conditions: ATCC 33591, po, 336 h, route intragastric; procedure, shortened: as §3
Escherichia coli [43] = test: Antimicrobial activity against Escherichia coli isolate 1 after 24 hrs by broth microdilution method; conditions: isolate 1, 24 h; procedure, shortened: as §1
Escherichia coli [44] = test: Antimicrobial activity against Escherichia coli isolate 2 after 24 hrs by broth microdilution method; conditions: isolate 2, 24 h; procedure, shortened: as §1
[45] = tested on: Staphylococcus epidermidis; test: Antimicrobial activity against Staphylococcus epidermidis after 24 hrs by broth microdilution method; procedure, shortened: as §1
Staphylococcus aureus [46] = test: Antimicrobial activity against Staphylococcus aureus ATCC 33591 in septicemia mouse model administered intragastrically measured after 14 days; conditions: ATCC 33591, po, 336 h
Staphylococcus aureus [47] = test: Antimicrobial activity against Staphylococcus aureus ATCC 33591 in septicemia mouse model assessed as mortality of host at 5 mg/kg administered intragastrically measured after 14 days relative to control; conditions: ATCC 33591, po, 336 h, route intragastric; procedure, shortened: as §3

Compound: CC1(C)S[C@@H]2[C@H](NC(=O)[C@H](N)c3ccc(O)cc3)C(=O)N2[C@H]1C(=O)O [AMOXICILLIN]
- MIC (Escherichia coli [1]): 1 µg/mL (≈ 2.74 µM)
- MIC (Enterococcus faecalis): 0.5 µg/mL (≈ 1.37 µM)
- MIC (Staphylococcus aureus [2]): 2 µg/mL (≈ 5.47 µM)
- MIC (Staphylococcus aureus [3]): > 16 µg/mL
- MIC (Haemophilus influenzae [4]): 64 µg/mL (≈ 175 µM)
- MIC (Staphylococcus aureus [5]): 64 µg/mL (≈ 175 µM)
- MIC (Staphylococcus aureus [6]): > 16 µg/mL
- MIC (Staphylococcus aureus [7]): 0.125 µg/mL (≈ 0.342 µM)
- MIC (Staphylococcus aureus [8]): > 16 µg/mL
- MIC (Streptococcus pyogenes [9]): ≤ 0.06 µg/mL
- MIC (Staphylococcus aureus [10]): 2 µg/mL (≈ 5.47 µM)
- MIC (Staphylococcus aureus [11]): > 16 µg/mL
- MIC (Staphylococcus aureus [12]): > 16 µg/mL
- MIC (Haemophilus influenzae [13]): 0.25 µg/mL (≈ 0.684 µM)
- MIC (Enterococcus faecium): 16 µg/mL (≈ 43.8 µM)
- MIC (Staphylococcus aureus [14]): 0.125 µg/mL (≈ 0.342 µM)
- MIC (Staphylococcus aureus [15]): > 16 µg/mL
- MIC (Staphylococcus aureus [16]): > 16 µg/mL
- MIC (Streptococcus pneumoniae [17]): 2 µg/mL (≈ 5.47 µM)
- MIC (Staphylococcus aureus [18]): 0.125 µg/mL (≈ 0.342 µM)
- MIC (Staphylococcus aureus [19]): > 16 µg/mL
- MIC (Staphylococcus aureus [20]): > 16 µg/mL
- MIC (Staphylococcus aureus [21]): > 16 µg/mL
- MIC (Staphylococcus aureus [22]): > 16 µg/mL
- MIC (Staphylococcus aureus [23]): 0.25 µg/mL (≈ 0.684 µM)
- MIC (Streptococcus pneumoniae [24]): ≤ 0.06 µg/mL
- MIC (Staphylococcus aureus [25]): 0.125 µg/mL (≈ 0.342 µM)
- MIC (Staphylococcus aureus [26]): 0.5 µg/mL (≈ 1.37 µM)
- MIC (Staphylococcus aureus [27]): > 16 µg/mL
- MIC (Staphylococcus aureus [28]): 0.25 µg/mL (≈ 0.684 µM)
- MIC (Staphylococcus aureus [29]): 1 µg/mL (≈ 2.74 µM)
- MIC (Staphylococcus aureus [30]): 1 µg/mL (≈ 2.74 µM)
- MIC (Streptococcus pneumoniae [31]): ≤ 0.06 µg/mL
- MIC (Staphylococcus aureus [32]): > 16 µg/mL
- MIC (Staphylococcus aureus [33]): > 16 µg/mL
- MIC (Staphylococcus aureus [34]): 0.125 µg/mL (≈ 0.342 µM)
- MIC (Haemophilus influenzae [35]): 32 µg/mL (≈ 87.6 µM)
- MIC (Staphylococcus aureus [36]): > 16 µg/mL
- MIC (Streptococcus pyogenes [37]): ≤ 0.06 µg/mL
- MIC (Staphylococcus aureus [38]): > 16 µg/mL
- MIC (Moraxella catarrhalis): ≤ 0.06 µg/mL
- MIC (Staphylococcus aureus [39]): > 16 µg/mL
- MIC (Staphylococcus aureus [40]): > 16 µg/mL

Compound: CC(=O)NC[C@H]1CN(c2ccc(N3CCOCC3)c(F)c2)C(=O)O1 [LINEZOLID]
- mortality at 10 mg/kg (Staphylococcus aureus [41]): 66%
- mortality at 20 mg/kg (Staphylococcus aureus [42]): 16%
- MIC (Escherichia coli [43]): > 64 µg/mL
- MIC (Escherichia coli [44]): > 64 µg/mL
- MIC [45]: 0.5 µg/mL (≈ 1.48 µM)
- ED50 (Staphylococcus aureus [46]): 11.9 mg/kg
- mortality at 5 mg/kg (Staphylococcus aureus [47]): 83%
